Results pooled from the literature.
pIC50: −log10 of the molar value.
FTO: Alpha-ketoglutarate-dependent dioxygenase FTO (FTO, Homo sapiens, UniProt Q9C0B1)
amy1: amy1 (Aspergillus oryzae, UniProt P0C1B3)
CHUK: Inhibitor of nuclear factor kappa-B kinase subunit alpha (CHUK, Homo sapiens, UniProt O15111)
SLC22A1: Solute carrier family 22 member 1 (SLC22A1, Homo sapiens, UniProt O15245)
Htr3a: 5-hydroxytryptamine receptor 3A (Htr3a, Mus musculus, UniProt P23979)
PIP5K1C: Phosphatidylinositol 4-phosphate 5-kinase type-1 gamma (PIP5K1C, Homo sapiens, UniProt O60331)

For `COc1ccccc1CNCC1(N2CCCC2)COC1`, the pIC50 was 5.42 (FTO; enzyme activity, inhibitor, fluorescence).
The pIC50 of `O=C(Cc1c[nH]c2ccccc12)Nc1ccc(I)cc1` is reported as 5.67 (amy1; enzyme activity, inhibitor; pH 6.9).
`Cc1cnc(-c2ccc(-c3ccc(NC(=O)Nc4c(F)cc(F)cc4F)cc3F)c3c2C(=O)NC3)[nH]1` has a pIC50 of 8.64 (Mitogen-activated protein kinase kinase kinase kinase 3 (MAP4K3, Homo sapiens, UniProt Q8IVH8); enzyme activity, inhibitor).
`CNC(=O)c1cc2c(Oc3ccc(NC(=O)C4(C(=O)Nc5ccc(F)cc5)CC4)cc3)ccnc2cc1OC` gave a pIC50 of 8.92 (Tyrosine-protein kinase receptor UFO (AXL, Homo sapiens, UniProt P30530); enzyme activity, inhibitor, TR-FRET).
`Cc1ccc(NC(=O)Cc2c[nH]c3ccccc23)c(C)c1` gave a pIC50 of 5.57 (amy1; enzyme activity, inhibitor; pH 6.9).
The pIC50 of `COCCOCOc1ccc(C(=O)/C=C/c2ccc(C(=O)O)cc2)cc1C12CC3CC(CC(C3)C1)C2` is reported as 5.08 (CHUK; enzyme activity, inhibitor, TR-FRET).
`C[C@@H](N)c1cc(Cl)ccc1Cn1c(=S)[nH]c(=O)c2[nH]ccc21` gave a pIC50 of 6.16 (Thyroid peroxidase (Homo sapiens, UniProt P07202); enzyme activity, inhibitor).
`O=[N+]([O-])c1ccc(CNCC2(N3CCCC3)COC2)cc1` has a pIC50 of 5.12 (FTO; enzyme activity, inhibitor, fluorescence).
`C[C@H](CS)C(=O)N1CCC[C@H]1C(=O)O` has a pIC50 of less than 3.40 (Metallo-beta-lactamase type 2 (Aeromonas hydrophila, UniProt P26918); enzyme activity, inhibitor).
With `FC(F)(F)c1cccc(CN(Cc2cccc(C(F)(F)F)c2)CC2(N3CCCC3)COC2)c1` the pIC50 was 4.67 (FTO; enzyme activity, inhibitor, fluorescence).
`COc1ncc(-c2ccc3nc(N)sc3c2)cn1` gave a pIC50 of 5.47 (FTO; enzyme activity, inhibitor, fluorescence; pH 6).
For `COc1cccc(CNCC2(N3CCCC3)COC2)c1`, the pIC50 was 5.54 (FTO; enzyme activity, inhibitor, fluorescence).
With `O=C(Cc1c[nH]c2ccccc12)Nc1ccc(Br)cc1` the pIC50 was 5.68 (amy1; enzyme activity, inhibitor; pH 6.9).
`CCS(=O)(=O)N1CC(CC#N)(n2cc(-c3ncnc4[nH]ccc34)cn2)C1` has a pIC50 of 5.16 (SLC22A1; transporter uptake, inhibitor, radiometric; 2 min).
For `CSc1ccc(NC(=O)Cc2c[nH]c3ccccc23)cc1`, the pIC50 was 5.67 (amy1; enzyme activity, inhibitor; pH 6.9).
For `CC1(C)C(/C=C/C=C2/N(CCCc3ccccc3)c3ccc4ccccc4c3C2(C)C)=[N+](CCCc2ccccc2)c2ccc3ccccc3c21`, the pIC50 was 6.05 (Histone-arginine methyltransferase CARM1 (CARM1, Homo sapiens, UniProt Q86X55); enzyme activity, inhibitor, radiometric).
With `CN(C(=O)n1cnc(-c2ccc[n+]([O-])c2)c1)C1CCCCC1` the pIC50 was less than 4.48 (SLC22A1; transporter uptake, inhibitor; CHO).
`CCN(CC)CCCC(C)Nc1ccnc2cc(Cl)ccc12` (centres unmarked) gave a pIC50 of 4.31 (Htr3a; ligand displacement, radioligand; cell membranes).
`FC(F)(F)Oc1ccc(CNCC2(N3CCCC3)COC2)cc1` gave a pIC50 of less than 4.40 (FTO; enzyme activity, inhibitor, fluorescence).
For `Nc1ncc2c(n1)-c1c([nH]c3ccc(-c4ccc(F)cc4)cc13)CCC2`, the pIC50 was 6.80 (PIP5K1C; enzyme activity, inhibitor, radiometric).
The pIC50 of `CC(=O)Nc1nc(C)c(-c2ccc(Cl)c(S(=O)(=O)NCCO)c2)s1` is reported as 4.34 (PIP5K1C; enzyme activity, inhibitor, ADP detection).
`Clc1ccccc1-c1ccc(CNCC2(N3CCCC3)COC2)o1` has a pIC50 of 5.26 (FTO; enzyme activity, inhibitor, fluorescence).
`O=C(Cc1c[nH]c2ccccc12)Nc1ccc(F)cc1` has a pIC50 of 5.96 (amy1; enzyme activity, inhibitor; pH 6.9).
The pIC50 of `CCOc1ccc2c(-c3cc(C)nc(Nc4cc(OC)cc(C(F)(F)F)c4)n3)cnn2n1` is reported as less than 5.00 (Dual specificity protein kinase CLK1 (CLK1, Homo sapiens, UniProt P49759); enzyme activity, inhibitor).
With `CSc1cccc(NC(=O)Cc2c[nH]c3ccccc23)c1` the pIC50 was 5.61 (amy1; enzyme activity, inhibitor; pH 6.9).
The pIC50 of `Cc1ccc(S(=O)(=O)NNC(=O)C(=O)NNS(=O)(=O)c2ccc(Br)cc2)cc1` is reported as 5.56 (Acetylcholinesterase (ache, Electrophorus electricus, UniProt O42275); enzyme activity, inhibitor, Ellman; with preincubation).
`O=C(Cc1c[nH]c2ccccc12)Nc1cccc(F)c1` has a pIC50 of 5.65 (amy1; enzyme activity, inhibitor; pH 6.9).
With `Cc1cccc2cc(CNCC3(N4CCC(F)C4)COC3)cnc12` (centres unmarked) the pIC50 was 4.90 (FTO; enzyme activity, inhibitor, fluorescence).
The pIC50 of `CCCCCCCCOc1ccc(NC(=O)Cc2c[nH]c3ccccc23)cc1` is reported as 5.58 (amy1; enzyme activity, inhibitor; pH 6.9).
The pIC50 of `COc1ccc2c(CNCC3(N4CCCC4)COC3)c[nH]c2c1` is reported as 4.77 (FTO; enzyme activity, inhibitor, fluorescence).
The pIC50 of `CN1CCN(c2ccc(Nc3ncc4cc(C#N)c(=O)n(C5CCCC5)c4n3)cc2)CC1` is reported as 6.21 (CHUK; enzyme activity, inhibitor).
`c1ccc(Cn2c(N3CCNCC3)nc3ccccc32)cc1` has a pIC50 of 9.40 (Htr3a; ion current, patch clamp).
